The results in this text go back to ChEMBL document CHEMBL3352276, “Design, synthesis and in vitro antitumor activity of novel N-substituted-4-phenyl/benzylphthalazin-1-ones” (Eur J Med Chem, 2015).

Test [1] deals with HT-29. Put plainly: Ratio of doxorubicin IC50 to compound IC50 for human HT-29 cells. Format: functional.
The test system of test [2] is HepG2. Put plainly: Antiproliferative activity against human HepG2 cells after 72 hrs by SRB assay. Format: functional, cell-based. The settings on record: HepG2, 72 h.
Test [3] concerns MCF7. Briefly: Antiproliferative activity against human MCF7 cells after 72 hrs by SRB assay. The settings on record: MCF7, 72 h. The class given is functional, cell-based. The procedure, abridged: (§1)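 SRB assay. HT-29 grown in DMEM; HepG2 and MCF-7 grown in RPMI-1640, all with 10% heat-inactivated FBS at 37 °C under 5% CO2. Cells seeded at 1000–2000/well, left 24 h, then exposed to a range of concentrations for 72 h. Fixed with 10% TCA for 1 h at 4 °C, stained with 0.4% SRB, OD read at 564 nm. IC50 taken from a Boltzmann sigmoidal nonlinear fit. Mean ± S.D. of three separate experiments.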

In test [4] the test system is HT-29. Put plainly: Antiproliferative activity against human HT-29 cells after 72 hrs by SRB assay. The class given is functional, cell-based. The settings on record: HT-29, 72 h. The gist of the method:
as §1
In general terms: The SRB assay estimates cell density from bound dye.

The subject of test [5] is HepG2. Briefly: Induction of apoptosis in human HepG2 cells assessed as upregulation of Bax expression at IC50 by sandwich ELISA relative to untreated control. Format: functional.
The subject of test [6] is HepG2. Put plainly: Cell cycle arrest in human HepG2 cells assessed as reduction in S phase at IC50 for 24 hrs by propidium iodide staining-based FACS analysis relative to untreated control. Format: functional. The gist of the method:
(§2)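 HepG2 cells exposed 24 h at each compound's preset concentration. Then washed in ice-cold PBS, fixed in ice-cold 70% ethanol, treated with 0.1 mg/ml RNase and stained with PI. DNA content read by flow cytometry, and phase distribution compared with untreated control. Triplicate experiments.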
For orientation: A flow cytometer gives signals particle by particle.

The subject of test [7] is HepG2. Put plainly: Cell cycle arrest in human HepG2 cells assessed as reduction in G0/G1 phase at IC50 for 24 hrs by propidium iodide staining-based FACS analysis relative to untreated control. Format: functional. The procedure, abridged: as §2
For test [8], the system named is HepG2. Briefly: Induction of apoptosis in human HepG2 cells assessed as increase in caspase-3 expression at IC50 by sandwich ELISA relative to untreated control. Format: functional. On the technique in general: ELISA stands for enzyme-linked immunosorbent assay.
The subject of test [9] is HepG2. Put plainly: Cell cycle arrest in human HepG2 cells assessed as accumulation at preG1 phase at IC50 for 24 hrs by propidium iodide staining-based FACS analysis relative to untreated control. The class given is functional. The procedure, abridged: as §2
In test [10] the test system is HepG2. Briefly: Induction of apoptosis in human HepG2 cells assessed as apoptotic cells after 24 hrs by annexin-V/FITC-propidium iodide staining-based FACS analysis relative to untreated control. Format: functional. The gist of the method: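 HepG2 cells treated for 24 h, harvested and washed in PBS. 10^5 cells stained with annexin V-FITC and PI from a detection kit. Flow cytometry used unstained cells for voltage and compensation. Early plus late apoptotic quadrants (LR+UR) compared with control. Triplicate experiments.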

Test [11] concerns HepG2. Put plainly: Induction of apoptosis in human HepG2 cells assessed as down regulation of Bcl2 expression at IC50 by sandwich ELISA relative to untreated control. Format: functional.
Test [12] relates to HT-29. Put plainly: Induction of apoptosis in human HT-29 cells assessed as increase in caspase-3 expression at IC50 by sandwich ELISA relative to untreated control. The class given is functional.
In test [13] the test system is HepG2. Briefly: Cell cycle arrest in human HepG2 cells assessed as increase in S phase at IC50 for 24 hrs by propidium iodide staining-based FACS analysis relative to untreated control.
Test [14] deals with HepG2. Put plainly: Ratio of doxorubicin IC50 to compound IC50 for human HepG2 cells. Format: functional. The procedure, abridged: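 SRB growth assay: HepG2 in RPMI-1640 + 10% heat-inactivated FBS, seeded 1000–2000 cells/well, dosed after 24 h with graded concentrations alongside doxorubicin for 72 h; TCA-fixed, SRB-stained, OD 564 nm. IC50 fitted as Boltzmann sigmoidal curve vs untreated controls, three separate experiments; ratio = doxorubicin IC50 / compound IC50 from the same assay.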

Molecules are shown by their SMILES. Activity calls are given as the source filed them. The calls are words filed in the database; no cut-off is given here.

By IC50 is commonly meant the point on the concentration scale where inhibition reaches its midpoint. With `O=C(Cn1nc(Cc2ccccc2)c2ccccc2c1=O)Nc1ccc(Cl)cc1`, the “Ratio IC50” value in [1] is reported as 2.6. Besides, the IC50 in test [2] was over 100 µM; in test [3], 13 µM; in test [4] it was 2.98 µM.
Turning to `O=C(Cn1nc(Cc2ccccc2)c2ccccc2c1=O)Nc1ccc(F)cc1`, the IC50 in test [2] was 27 µM; in test [3] it was 30 µM; in test [4], 98 µM.
For `COc1ccc(NC(=O)Cn2nc(-c3ccccc3)c3ccccc3c2=O)cc1` the same measures were over 100 µM, 77 µM and over 100 µM.
Regarding `O=C(Cn1nc(-c2ccccc2)c2ccccc2c1=O)Nc1ccc(Cl)cc1`, the “Ratio IC50” value in [1] was found to be 1.9. Further, the IC50 in [2] came out at 10.3 µM; in [3] it was 33 µM; in test [4], 4.02 µM.
For `O=C(Cn1nc(-c2ccccc2)c2ccccc2c1=O)Nc1cccc(C(F)(F)F)c1`, the figures for the IC50 in [2], in test [3] and in test [4] were 3.5 µM, 58 µM and 41.2 µM, respectively. For the same molecule, the Activity in test [5] was 44%; in test [11], 9.6%. In addition, the outcome in test [6], in test [7] and in test [9] was inactive. Moreover, the Ratio is 2.5 in [8] and 2.1 in [10].
For `O=C(Cn1nc(-c2ccccc2)c2ccccc2c1=O)Nc1ccccc1`, the IC50 was 13.4 µM in test [2], 43 µM in [3] and 99 µM in [4].
In the case of `O=C(Cn1nc(Cc2ccccc2)c2ccccc2c1=O)Nc1ccccc1`, the IC50 in [2] is 66 µM; in test [3], 36 µM; in test [4], 95.4 µM.
Consider `O=C(Cn1nc(-c2ccccc2)c2ccccc2c1=O)Nc1cccc(Cl)c1`, for which the “Ratio IC50” value in test [1] is 2.5. Further, the IC50 in test [2] is 3.29 µM; in test [3], 74 µM; in test [4], 3.05 µM. Besides, the Activity is on record as 43.5% in [5] and 22% in test [11]. Further, the outcome in [6], in test [7] and in [9] was inactive. Also, the figures for the Ratio in test [12], in [8] and in test [10] were 5.6, 3 and 2.4, respectively.
`COc1cccc2c1C(=O)c1c(O)c3c(c(O)c1C2=O)C[C@@](O)(C(=O)CO)C[C@@H]3O[C@H]1C[C@H](N)[C@H](O)[C@H](C)O1` [DOXORUBICIN]: the IC50 is 3.45 µM in test [2] and 7.7 µM in [4].
In the case of `COc1ccc(NC(=O)Cn2nc(Cc3ccccc3)c3ccccc3c2=O)cc1`, the IC50 in test [2] is 69 µM; in [3], 62 µM; in test [4] it was over 100 µM.
Taken in the same sequence, the figures for `O=C(Cn1nc(-c2ccccc2)c2ccccc2c1=O)Nc1ccccc1Cl` were 33 µM, 30 µM and 88.6 µM.
In the case of `O=C(Cn1nc(-c2ccccc2)c2ccccc2c1=O)Nc1ccc(F)cc1`, the values for the IC50 in [2], in test [3] and in test [4] were 10.6 µM, 35 µM and 46.2 µM, respectively.
As to `O=C(Cn1nc(Cc2ccccc2)c2ccccc2c1=O)Nc1cccc(C(F)(F)F)c1`, the IC50 in [2] came to 3.52 µM; in test [3], 3.85 µM; in test [4], 61 µM. Also, the Activity came to 39.9% in [5], 27.7% in test [13], 32.3% in test [7] and 22% in [11]. The results for the Ratio in [8], in test [9] and in test [10] were 2.8, 9.4 and 2.7, respectively.
With `O=C(Cn1nc(Cc2ccccc2)c2ccccc2c1=O)Nc1ccccc1Cl`, the “Ratio IC50” value in [14] is 2.9. The IC50 worked out at 1.2 µM in test [2], 89 µM in [3] and 42.8 µM in [4]. In addition, the Activity in test [5] is 80.2%; in test [11] it was 34%. For the same molecule, the Ratio in test [6] came out at 1.9; in test [7] it was 2; in [8] it was 4; in test [9], 28; in test [10], 9.5.
`O=C(Cn1nc(Cc2ccccc2)c2ccccc2c1=O)Nc1cccc(Cl)c1`: the “Ratio IC50” value in test [1] turned out to be 2. In addition, the IC50 turned out to be 14.3 µM in test [2], 10.8 µM in test [3] and 3.68 µM in [4].
